Laboratory results reported in ChEMBL document CHEMBL2146464, “Structure-activity relationship study of nitrosopyrimidines acting as antifungal agents” (Bioorg Med Chem, 2012).
In brackets after ≈: the same amount, converted by molar mass. Activity calls are given as the source filed them. The calls are words filed in the database; no cut-off is given here.

What was measured:
[1] = tested on: Candida albicans; test: Antifungal activity against Candida albicans ATCC 10231 after 48 hrs by NCCLS broth microdilution method; format: functional; settings: ATCC 10231, 48 h, read-out: MIC100
Outline: (§1)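 Yeast MIC by NCCLS M27-A3 broth microdilution in RPMI-1640 buffered to pH 7.0 with MOPS. Twofold dilutions of 250–0.98 µg/mL, final DMSO ≤1%. Inoculum 1–5 × 10³ CFU/mL. Incubated at 30 °C in a moist dark chamber. Read visually at 48 h. MIC100 is the lowest concentration with no visible growth versus drug-free control.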

[2] = tested on: Candida albicans; test: Fungicidal activity against Candida albicans ATCC 10231 after 48 hrs by agar plate dilution method; format: functional; settings: ATCC 10231, 48 h
Outline: (§2)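 MFC: after the microdilution MIC, material from each clear well was plated onto RPMI-1640 agar buffered with MOPS. Plates incubated at 30 °C and read after 48 h. MFC is the lowest concentration giving total inhibition of visible growth.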

[3] = tested on: Candida tropicalis; test: Antifungal activity against Candida tropicalis by microplate reader analysis; format: functional
[4] = Acute toxicity in bony fish assessed as mortality at 0.4 ug/mL after 96 hrs; settings: actinopterygii; read-out: Activity
Outline: (§3)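 Guppy (Poecilia reticulata) acute static exposure: 10 fish per concentration in 2 L wide-mouthed jars holding the test solution. Compounds were added from […] to give the final concentrations. Dead fish were counted and removed every 24 h, with general condition noted; percentage mortality was scored at 96 h. Two experiments, each in triplicate.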

[5] = tested on: Candida tropicalis; test: Antifungal activity against Candida tropicalis assessed as growth inhibition at 3.9 ug/mL by microplate reader analysis; format: functional; settings: read-out: GI
[6] = tested on: Candida albicans; test: Antifungal activity against Candida albicans ATCC 10231 assessed as growth inhibition at 15.6 ug/mL after 24 hrs by microplate reader analysis; format: functional; settings: ATCC 10231, 24 h, read-out: GI
Outline: (§4)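 96-well RPMI-1640 wells with compound at final 250–0.98 µg/mL (DMSO ≤1%). Inoculum 100 µL, 1–5 × 10³ CFU/mL, 200 µL final. Each well includes growth (DMSO, no compound) and sterility controls. % inhibition = 100 − (CTW−SCW)/(GCW−SCW) × 100, run in duplicate.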

[7] = tested on: Candida tropicalis; test: Fungicidal activity against Candida tropicalis after 48 hrs by agar plate dilution method; format: functional; outline: as §2
[8] = Acute toxicity in bony fish assessed as mortality at 0.8 ug/mL after 48 hrs; settings: actinopterygii; read-out: Activity
[9] = tested on: Candida albicans; test: Antifungal activity against Candida albicans ATCC 10231 assessed as growth inhibition at 250 ug/mL after 24 hrs by microplate reader analysis; format: functional; settings: ATCC 10231, 24 h, read-out: GI; outline: as §4
[10] = tested on: Cryptococcus neoformans; test: Antifungal activity against Cryptococcus neoformans ATCC 32264 assessed as growth inhibition at 250 ug/mL after 48 hrs by microplate reader analysis; format: functional; settings: ATCC 32264, 48 h, read-out: GI
Outline: (§5)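 Microplate growth-inhibition assay in RPMI-1640, compound at final 250–0.98 µg/mL (DMSO ≤1%). Inoculum 1–5 × 10³ CFU/mL. Sterility and DMSO growth controls included. Percent inhibition is computed from blank-corrected OD relative to the growth control, tested in duplicate.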

[11] = tested on: Candida tropicalis; test: Antifungal activity against Candida tropicalis assessed as growth inhibition at 250 ug/mL by microplate reader analysis; format: functional; settings: read-out: GI
[12] = tested on: Cryptococcus neoformans; test: Antifungal activity against Cryptococcus neoformans ATCC 32264 assessed as growth inhibition at 125 ug/mL after 48 hrs by microplate reader analysis; format: functional; settings: ATCC 32264, 48 h, read-out: GI; outline: as §5
[13] = tested on: Cryptococcus neoformans; test: Antifungal activity against Cryptococcus neoformans ATCC 32264 after 48 hrs by NCCLS broth microdilution method; format: functional; settings: ATCC 32264, 48 h, read-out: MIC100; outline: as §1
[14] = tested on: Candida tropicalis; test: Antifungal activity against Candida tropicalis assessed as growth inhibition at 62.5 ug/mL by microplate reader analysis; format: functional; settings: read-out: GI
[15] = tested on: Candida tropicalis; test: Antifungal activity against Candida tropicalis assessed as growth inhibition at 31.25 ug/mL by microplate reader analysis; format: functional; settings: read-out: GI
[16] = tested on: Candida albicans; test: Antifungal activity against Candida albicans ATCC 10231 assessed as growth inhibition at 7.8 ug/mL after 24 hrs by microplate reader analysis; format: functional; settings: ATCC 10231, 24 h, read-out: GI; outline: as §4
[17] = tested on: Cryptococcus neoformans; test: Antifungal activity against Cryptococcus neoformans ATCC 32264 after 48 hrs by microplate reader analysis; format: functional; settings: ATCC 32264, 48 h; outline: as §5
[18] = tested on: Cryptococcus neoformans; test: Antifungal activity against Cryptococcus neoformans ATCC 32264 assessed as growth inhibition at 7.8 ug/mL after 48 hrs by microplate reader analysis; format: functional; settings: ATCC 32264, 48 h, read-out: GI; outline: as §5
[19] = tested on: Cryptococcus neoformans; test: Antifungal activity against Cryptococcus neoformans ATCC 32264 assessed as growth inhibition at 62.5 ug/mL after 48 hrs by microplate reader analysis; format: functional; settings: ATCC 32264, 48 h, read-out: GI; outline: as §5
[20] = tested on: Candida albicans; test: Antifungal activity against Candida albicans ATCC 10231 assessed as growth inhibition at 125 ug/mL after 24 hrs by microplate reader analysis; format: functional; settings: ATCC 10231, 24 h, read-out: GI; outline: as §4
[21] = tested on: Candida tropicalis; test: Antifungal activity against Candida tropicalis after 48 hrs by NCCLS broth microdilution method; format: functional; settings: read-out: MIC100; outline: as §1
[22] = tested on: Candida albicans; test: Antifungal activity against Candida albicans ATCC 10231 assessed as growth inhibition at 31.25 ug/mL after 24 hrs by microplate reader analysis; format: functional; settings: ATCC 10231, 24 h, read-out: GI; outline: as §4
[23] = tested on: Trichophyton rubrum; test: Fungicidal activity against Trichophyton rubrum CCC 110 after 48 hrs by agar plate dilution method; format: functional; settings: CCC 110, 48 h
Outline: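 Samples from each clear well of the MIC broth microdilution tray were plated onto RPMI-1640 agar buffered with MOPS. That tray had compounds twofold diluted in RPMI (pH 7.0, MOPS) from 250–0.98 µg/mL with inoculum of 1–5 × 10³ CFU/mL, incubated at 28–30 °C for dermatophytes. Plates were incubated at 30 °C and read at 48 h. MFC was taken as the lowest concentration giving total inhibition of visible growth.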

[24] = tested on: Cryptococcus neoformans; test: Antifungal activity against Cryptococcus neoformans ATCC 32264 assessed as growth inhibition at 3.9 ug/mL after 48 hrs by microplate reader analysis; format: functional; settings: ATCC 32264, 48 h, read-out: GI; outline: as §5
[25] = tested on: Aspergillus fumigatus; test: Antifungal activity against Aspergillus fumigatus ATCC 26934 at 0.98 to 250 ug/mL by NCCLS broth microdilution method; format: functional, organism-based
Outline: (§6)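 MIC by broth microdilution per NCCLS M27-A3/M38-A2 in RPMI-1640 buffered to pH 7.0 with MOPS. Twofold dilutions from 250–0.98 µg/mL, final DMSO ≤1%. Inoculum 1–5 × 10³ CFU/mL. Incubated in a moist dark chamber, 30 °C for Aspergillus and 28–30 °C for dermatophytes. Read visually when control growth allowed. Endpoint is the lowest concentration giving total inhibition of visible growth (MIC100).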

[26] = tested on: Cryptococcus neoformans; test: Fungicidal activity against Cryptococcus neoformans ATCC 32264 after 48 hrs by agar plate dilution method; format: functional; settings: ATCC 32264, 48 h; outline: as §2
[27] = tested on: Aspergillus niger; test: Antifungal activity against Aspergillus niger ATCC 9029 at 0.98 to 250 ug/mL by NCCLS broth microdilution method; format: functional, organism-based; outline: as §6
[28] = tested on: Candida albicans; test: Antifungal activity against Candida albicans ATCC 10231 assessed as growth inhibition at 62.5 ug/mL after 24 hrs by microplate reader analysis; format: functional; settings: ATCC 10231, 24 h, read-out: GI; outline: as §4
[29] = tested on: Candida tropicalis; test: Antifungal activity against Candida tropicalis assessed as growth inhibition at 125 ug/mL by microplate reader analysis; format: functional; settings: read-out: GI
[30] = tested on: Trichophyton mentagrophytes; test: Antifungal activity against Trichophyton mentagrophytes ATCC 9972 by NCCLS broth microdilution method; format: functional; settings: read-out: MIC100; outline: as §6
[31] = tested on: Cryptococcus neoformans; test: Antifungal activity against Cryptococcus neoformans ATCC 32264 assessed as growth inhibition at 15.6 ug/mL after 48 hrs by microplate reader analysis; format: functional; settings: ATCC 32264, 48 h, read-out: GI; outline: as §5
[32] = tested on: Nannizzia gypsea; test: Antifungal activity against Microsporum gypseum CCC 115 by NCCLS broth microdilution method; format: functional; settings: read-out: MIC100; outline: as §6
[33] = Acute toxicity in bony fish assessed as mortality at 5 ug/mL after 96 hrs; settings: actinopterygii, 96 h; outline: as §3
[34] = tested on: Trichophyton mentagrophytes; test: Fungicidal activity against Trichophyton mentagrophytes ATCC 9972 after 48 hrs by agar plate dilution method; format: functional; settings: ATCC 9972, 48 h; outline: as §2
[35] = tested on: Candida albicans; test: Antifungal activity against Candida albicans ATCC 10231 assessed as growth inhibition at 3.9 ug/mL after 24 hrs by microplate reader analysis; format: functional; settings: ATCC 10231, 24 h, read-out: GI; outline: as §4
[36] = tested on: Aspergillus flavus; test: Antifungal activity against Aspergillus flavus ATCC 9170 at 0.98 to 250 ug/mL by NCCLS broth microdilution method; format: functional, organism-based; outline: as §6
[37] = tested on: Trichophyton rubrum; test: Antifungal activity against Trichophyton rubrum CCC 110 by NCCLS broth microdilution method; format: functional; settings: read-out: MIC100; outline: as §6
[38] = tested on: Nannizzia gypsea; test: Fungicidal activity against Microsporum gypseum CCC 115 after 48 hrs by agar plate dilution method; format: functional; settings: CCC 115, 48 h; outline: as §2
[39] = tested on: Cryptococcus neoformans; test: Antifungal activity against Cryptococcus neoformans ATCC 32264 assessed as growth inhibition at 31.25 ug/mL after 48 hrs by microplate reader analysis; format: functional; settings: ATCC 32264, 48 h, read-out: GI; outline: as §5
[40] = tested on: Candida albicans; test: Antifungal activity against Candida albicans ATCC 10231 after 24 hrs by microplate reader analysis; format: functional; settings: ATCC 10231, 24 h; outline: as §4
[41] = tested on: Candida tropicalis; test: Antifungal activity against Candida tropicalis assessed as growth inhibition at 7.8 ug/mL by microplate reader analysis; format: functional; settings: read-out: GI
[42] = Acute toxicity in bony fish assessed as mortality at 1.6 ug/mL after 24 hrs; settings: actinopterygii; read-out: Activity
[43] = tested on: Candida tropicalis; test: Antifungal activity against Candida tropicalis assessed as growth inhibition at 15.6 ug/mL by microplate reader analysis; format: functional; settings: read-out: GI

SMILES: COc1nc(N)c(N=O)c(OCc2ccccc2)n1
- MIC [1]: 31.2 µg/mL (≈ 120 µM)
- MFC [2]: 62.5 µg/mL (≈ 240 µM)
- MIC50 [3]: 7.8 µg/mL (≈ 30 µM)
- mortality at 96 h, 0.4 ug/mL [4]: 0%
- inhibition of growth at 3.9 µg/mL [5]: 19.7%
- inhibition of growth at 15.6 µg/mL [6]: 99.6%
- MFC [7]: 62.5 µg/mL (≈ 240 µM)
- mortality at 48 h, 0.8 ug/mL [8]: 100%
- inhibition of growth at 250 µg/mL [9]: 100%
- inhibition of growth at 250 µg/mL [10]: 100%
- inhibition of growth at 250 µg/mL [11]: 100%
- inhibition of growth at 125 µg/mL [12]: 100%
- MIC [13]: 62.5 µg/mL (≈ 240 µM)
- inhibition of growth at 62.5 µg/mL [14]: 100%
- inhibition of growth at 31.25 µg/mL [15]: 100%
- inhibition of growth at 7.8 µg/mL [16]: 56.9%
- MIC50 [17]: 3.9 µg/mL (≈ 15 µM)
- inhibition of growth at 7.8 µg/mL [18]: 78.1%
- inhibition of growth at 62.5 µg/mL [19]: 100%
- inhibition of growth at 125 µg/mL [20]: 100%
- MIC [21]: 31.2 µg/mL (≈ 120 µM)
- inhibition of growth at 31.25 µg/mL [22]: 100%
- MFC [23]: 125 µg/mL (≈ 480 µM)
- inhibition of growth at 3.9 µg/mL [24]: 49.2%
- Activity [25]: inactive
- MFC [26]: 125 µg/mL (≈ 480 µM)
- Activity [27]: inactive
- inhibition of growth at 62.5 µg/mL [28]: 100%
- inhibition of growth at 125 µg/mL [29]: 100%
- MIC [30]: 125 µg/mL (≈ 480 µM)
- inhibition of growth at 15.6 µg/mL [31]: 80.2%
- MIC [32]: 62.5 µg/mL (≈ 240 µM)
- Activity [33]: Non-toxic
- MFC [34]: 125 µg/mL (≈ 480 µM)
- inhibition of growth at 3.9 µg/mL [35]: 47.2%
- Activity [36]: inactive
- MIC [37]: 125 µg/mL (≈ 480 µM)
- MFC [38]: 62.5 µg/mL (≈ 240 µM)
- inhibition of growth at 31.25 µg/mL [39]: 88.1%
- MIC50 [40]: 7.8 µg/mL (≈ 30 µM)
- inhibition of growth at 7.8 µg/mL [41]: 56.7%
- mortality at 24 h, 1.6 ug/mL [42]: 100%
- inhibition of growth at 15.6 µg/mL [43]: 96.7%
